Laboratory results: ChEMBL document CHEMBL1131231, “New azole antifungals. 2. Synthesis and antifungal activity of heterocyclecarboxamide derivatives of 3-amino-2-aryl-1-azolyl-2-butanol” (1998)
Converted amounts (≈) assume the structure as drawn.

What was measured:
Format in all cases: functional
Candida albicans [1] = assay: In vivo antifungal activity against murine candidosis model after peroral administration with 0.5 mg/kg at various time intervals. (percent protection for 100% mortality with fluconazole-treated group.); conditions: route oral
Procedure, shortened: (§1)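 Male mice, groups of 10, infected iv with 0.2 mL Candida albicans at (2–8) × 10⁷ cfu/mL. Oral suspension in 1% Tween + 0.2% carboxymethylcellulose in water, given 1, 4 and 24 h post-infection; vehicle controls and a fluconazole group at the same dose. Survival scored on days 1, 2, 3, 5, 7, 9, reported as % surviving on the day untreated, or fluconazole-treated, mortality reached 100%.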

[2] = The compound was tested in vitro for antifungal activity against 10 yeasts.
Procedure, shortened: (§2)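 Agar dilution on Kimmig's agar with 0.5% glycerol; ATCC or clinical isolates, inocula at 10⁵ cfu/mL. Drugs from 800 μg/mL stock in 50% ethanol, 2-fold serial dilutions 80 to 0.03 μg/mL in plates. Incubated 25 °C, 48 h for yeasts, 120 h for filamentous fungi. Value is geometric mean of MICs (μg/mL); >80 taken as 160, ≤0.03 as 0.03.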

Candida albicans [3] = assay: In vivo antifungal activity against murine candidosis model after peroral administration with 0.5 mg/kg at various time intervals. (percent protection for 100% mortality with untreated group); conditions: route oral; procedure, shortened: as §1
[4] = The compound was tested in vitro for antifungal activity against 6 filamentous fungi.; procedure, shortened: as §2

| Structure (SMILES) | Protection (Candida albicans [1]) | MIC [2] | Protection (Candida albicans [3]) | MIC [4] |
| --- | --- | --- | --- | --- |
| C[C@@H](NC(=O)c1ccc(-c2cc(C(F)(F)F)nn2C)s1)[C@](O)(Cn1cncn1)c1ccc(F)cc1F | 0% | 2.3 µg/mL (≈ 4.37 µM) | 10% | 28 µg/mL (≈ 53.2 µM) |
| C[C@@H](NC(=O)c1scc(S(=O)(=O)c2ccc(Cl)cc2)c1N)[C@](O)(Cn1cncn1)c1ccc(F)cc1F | 0% | 1 µg/mL (≈ 1.76 µM) | 20% | 10 µg/mL (≈ 17.6 µM) |
| Cc1nc(Oc2ccc(Cl)cc2)sc1C(=O)N[C@H](C)[C@](O)(Cn1cncn1)c1ccc(F)cc1F | 0% | 1.5 µg/mL (≈ 2.88 µM) | 10% | 4 µg/mL (≈ 7.69 µM) |
| C[C@@H](NC(=O)c1ccc(Cl)cc1)[C@](O)(Cn1cncn1)c1ccc(F)cc1F | 0% | 3.9 µg/mL (≈ 9.59 µM) | 0% | 11 µg/mL (≈ 27 µM) |
| Cc1nc(-c2ccc(C#N)cc2)sc1C(=O)N[C@H](C)[C@](O)(Cn1cncn1)c1ccc(Cl)cc1Cl | 100% | 0.4 µg/mL (≈ 0.758 µM) | 100% | 5 µg/mL (≈ 9.48 µM) |
| C[C@@H](NC(=O)c1cnn(-c2ccc(C(F)(F)F)cc2)c1N)[C@](O)(Cn1cncn1)c1ccc(F)cc1F | – | 3.3 µg/mL (≈ 6.33 µM) | – | 28 µg/mL (≈ 53.7 µM) |
| Cc1nc(-c2ccc(C#N)cc2)sc1C(=O)N[C@H](C)[C@](O)(Cn1ccnc1)c1ccc(F)cc1F | 0% | 10 µg/mL (≈ 20.3 µM) | 70% | 45 µg/mL (≈ 91.2 µM) |
| Cc1nc(-c2ccc(OC(F)(F)F)cc2)sc1C(=O)N[C@H](C)[C@](O)(Cn1cncn1)c1ccc(F)cc1F | 100% | 1.3 µg/mL (≈ 2.35 µM) | 100% | 1.6 µg/mL (≈ 2.89 µM) |
| C[C@@H](NC(=O)c1noc(-c2ccc(Cl)cc2)n1)[C@](O)(Cn1cncn1)c1ccc(F)cc1F | 10% | 2.1 µg/mL (≈ 4.42 µM) | 100% | 32 µg/mL (≈ 67.4 µM) |
| Cc1nc(Br)sc1C(=O)N[C@H](C)[C@](O)(Cn1cncn1)c1ccc(F)cc1F | – | 4.6 µg/mL (≈ 9.74 µM) | – | 32 µg/mL (≈ 67.8 µM) |
| Cc1nc(S(=O)(=O)c2ccc(Cl)cc2)sc1C(=O)N[C@H](C)[C@](O)(Cn1cncn1)c1ccc(F)cc1F | 0% | 7.6 µg/mL (≈ 13.4 µM) | 0% | > 80 µg/mL |
| Cc1nc(C)c(C(=O)N[C@H](C)[C@](O)(Cn2cncn2)c2ccc(F)cc2F)s1 | 0% | 19 µg/mL (≈ 46.6 µM) | 0% | > 80 µg/mL |
| CCCS(=O)(=O)c1csc(C(=O)N[C@H](C)[C@](O)(Cn2cncn2)c2ccc(F)cc2F)c1N | – | 4.4 µg/mL (≈ 8.81 µM) | – | 23 µg/mL (≈ 46 µM) |
| Cc1cc(-c2ccc(Cl)cc2)sc1C(=O)N[C@H](C)[C@](O)(Cn1cncn1)c1ccc(F)cc1F | 20% | 0.3 µg/mL (≈ 0.596 µM) | 100% | 0.7 µg/mL (≈ 1.39 µM) |
| C[C@@H](NC(=O)c1nsc(-c2ccc(Cl)cc2)n1)[C@](O)(Cn1cncn1)c1ccc(F)cc1F | 10% | 1.4 µg/mL (≈ 2.85 µM) | 80% | > 80 µg/mL |
| Cc1c(C(=O)N[C@H](C)[C@](O)(Cn2cncn2)c2ccc(F)cc2F)cnn1C | – | > 80 µg/mL | – | > 80 µg/mL |
| C[C@@H](NC(=O)c1sc(-c2ccc(Cl)cc2)cc1N)[C@](O)(Cn1cncn1)c1ccc(F)cc1F | 0% | 0.6 µg/mL (≈ 1.19 µM) | 0% | 22 µg/mL (≈ 43.7 µM) |
| Cc1nc(-c2ccc(C(N)=O)cc2)sc1C(=O)N[C@H](C)[C@](O)(Cn1cncn1)c1ccc(F)cc1F | 0% | 20 µg/mL (≈ 39 µM) | 0% | > 80 µg/mL |
| C[C@@H](NC(=O)c1nc(-c2ccc(Cl)cc2)ns1)[C@](O)(Cn1cncn1)c1ccc(F)cc1F | 0% | 11 µg/mL (≈ 22.4 µM) | 10% | > 80 µg/mL |
| C[C@@H](NC(=O)c1sc(-c2ccc(C(F)(F)F)cc2)nc1C(F)(F)F)[C@](O)(Cn1cncn1)c1ccc(F)cc1F | <20% | 1.6 µg/mL (≈ 2.71 µM) | 90% | 17 µg/mL (≈ 28.7 µM) |
| Cc1cc(-c2ccc(C#N)cc2)sc1C(=O)N[C@H](C)[C@](O)(Cn1cncn1)c1ccc(F)cc1F | 70% | 0.7 µg/mL (≈ 1.42 µM) | 100% | 8.9 µg/mL (≈ 18 µM) |
| C[C@@H](n1ncn(-c2ccc(OCC(F)(F)C(F)F)cc2)c1=O)[C@](O)(Cn1cncn1)c1ccc(F)cc1F | 100% | 2.6 µg/mL (≈ 4.79 µM) | 100% | 8.9 µg/mL (≈ 16.4 µM) |
| Cc1nc(-c2ccc(C#N)cc2)sc1C(=O)N[C@H](C)[C@](O)(Cn1cncn1)c1ccc(C(F)(F)F)cc1 | 0% | 2 µg/mL (≈ 3.8 µM) | 0% | > 80 µg/mL |

| Structure (SMILES) | Protection (Candida albicans [1]) | MIC [2] | Protection (Candida albicans [3]) | MIC [4] |
| --- | --- | --- | --- | --- |
| C[C@@H](NC(=O)c1cnc(-c2ccc(Cl)cc2)s1)[C@](O)(Cn1cncn1)c1ccc(F)cc1F | 100% | 0.7 µg/mL (≈ 1.43 µM) | 100% | 6.3 µg/mL (≈ 12.9 µM) |
| C[C@@H](NC(=O)c1ccc(C(F)(F)F)cc1)[C@](O)(Cn1cncn1)c1ccc(F)cc1F | 100% | 4.6 µg/mL (≈ 10.4 µM) | 100% | 22 µg/mL (≈ 50 µM) |
| C[C@@H](NC(=O)c1sc(-c2ccc(C#N)cc2)nc1C(F)(F)F)[C@](O)(Cn1cncn1)c1ccc(F)cc1F | <50% | 2.9 µg/mL (≈ 5.29 µM) | 100% | 28 µg/mL (≈ 51 µM) |
| Cc1nc(-c2ccc(C#N)cc2)sc1C(=O)N[C@H](C)[C@](O)(Cn1cncn1)c1ccccc1F | 60% | 1.5 µg/mL (≈ 3.15 µM) | 100% | 5 µg/mL (≈ 10.5 µM) |
| C[C@@H](NC(=O)c1ccc(-c2ccc(C#N)cc2)s1)[C@](O)(Cn1cncn1)c1ccc(F)cc1F | 100% | 0.8 µg/mL (≈ 1.67 µM) | 100% | > 80 µg/mL |
| Cc1oc(-c2ccc(Cl)cc2)cc1C(=O)N[C@H](C)[C@](O)(Cn1cncn1)c1ccc(F)cc1F | 0% | 0.9 µg/mL (≈ 1.85 µM) | 100% | 10 µg/mL (≈ 20.5 µM) |
| C[C@@H](NC(=O)c1ccn(-c2ccc(Cl)cc2)c1)[C@](O)(Cn1cncn1)c1ccc(F)cc1F | 0% | 1.2 µg/mL (≈ 2.54 µM) | 0% | 17 µg/mL (≈ 36 µM) |
| Cc1sc(-c2ccc(Cl)cc2)nc1C(=O)N[C@H](C)[C@](O)(Cn1cncn1)c1ccc(F)cc1F | – | > 80 µg/mL | – | > 80 µg/mL |
| Cc1nc(-c2ccc(C(C)(C)C)cc2)sc1C(=O)N[C@H](C)[C@](O)(Cn1cncn1)c1ccc(F)cc1F | 0% | 2.1 µg/mL (≈ 4 µM) | 0% | 8.9 µg/mL (≈ 16.9 µM) |
| C[C@@H](NC(=O)c1ccc(-c2ccc(Cl)cc2)o1)[C@](O)(Cn1cncn1)c1ccc(F)cc1F | 0% | 1.5 µg/mL (≈ 3.17 µM) | 0% | > 80 µg/mL |
| Cc1nc(-c2ccc(C(F)(F)F)cc2)sc1C(=O)N[C@H](C)[C@](O)(Cn1cncn1)c1ccc(F)cc1F | 100% | 0.9 µg/mL (≈ 1.67 µM) | 100% | 2.2 µg/mL (≈ 4.09 µM) |
| C[C@@H](NC(=O)c1nc(-c2ccc(Cl)cc2)no1)[C@](O)(Cn1cncn1)c1ccc(F)cc1F | 10% | 2.1 µg/mL (≈ 4.42 µM) | 80% | 80 µg/mL (≈ 168 µM) |
| C[C@@H](NC(=O)c1cccc(-c2ccc(Cl)cc2)c1)[C@](O)(Cn1cncn1)c1ccc(F)cc1F | 0% | 0.3 µg/mL (≈ 0.621 µM) | 40% | > 80 µg/mL |
| C[C@@H](NC(=O)c1ccc(-c2ccc(Cl)cc2)s1)[C@](O)(Cn1cncn1)c1ccc(F)cc1F | 100% | 0.2 µg/mL (≈ 0.409 µM) | 100% | 3.5 µg/mL (≈ 7.16 µM) |
| Cc1nc(-c2ccc(OCC(F)(F)C(F)F)cc2)sc1C(=O)N[C@H](C)[C@](O)(Cn1cncn1)c1ccc(F)cc1F | 0% | 1.3 µg/mL (≈ 2.17 µM) | 100% | 2.2 µg/mL (≈ 3.67 µM) |
| C[C@@H](NC(=O)c1ccc(-c2ccc(Cl)cc2)cc1)[C@](O)(Cn1cncn1)c1ccc(F)cc1F | 100% | 0.3 µg/mL (≈ 0.621 µM) | 100% | 18 µg/mL (≈ 37.3 µM) |
| Cc1nc(-c2ccccc2)sc1C(=O)N[C@H](C)[C@](O)(Cn1cncn1)c1ccc(F)cc1F | 0% | 1.4 µg/mL (≈ 2.98 µM) | 30% | 7.6 µg/mL (≈ 16.2 µM) |
| C[C@@H](n1cnc2cc(-c3ccc(-n4ncnn4)cc3)sc2c1=O)[C@](O)(Cn1cncn1)c1ccc(F)cc1F | – | 1.9 µg/mL (≈ 3.47 µM) | – | > 80 µg/mL |
| Cc1nc(-c2sc(-c3ccc(Cl)cc3)nc2C)sc1C(=O)N[C@H](C)[C@](O)(Cn1cncn1)c1ccc(F)cc1F | 0% | 1.8 µg/mL (≈ 2.99 µM) | 10% | > 80 µg/mL |
| Cc1nc(-c2ccc(F)cc2)sc1C(=O)N[C@H](C)[C@](O)(Cn1cncn1)c1ccc(F)cc1F | 80% | 1.1 µg/mL (≈ 2.26 µM) | 100% | 1.8 µg/mL (≈ 3.69 µM) |
| Cc1nc(-c2ccc(C(=N)NO)cc2)sc1C(=O)N[C@H](C)[C@](O)(Cn1cncn1)c1ccc(F)cc1F | 0% | 12 µg/mL (≈ 22.7 µM) | 0% | 80 µg/mL (≈ 152 µM) |
| C[C@@H](NC(=O)c1sc(-c2ccc(C3N=NN=N3)cc2)nc1C(F)(F)F)[C@](O)(Cn1cncn1)c1ccc(F)cc1F | 0% | 75 µg/mL (≈ 127 µM) | 30% | > 80 µg/mL |
| C[C@@H](NC(=O)c1sc(-c2ccc(Cl)cc2)nc1C(F)(F)F)[C@](O)(Cn1cncn1)c1ccc(F)cc1F | <70% | 2 µg/mL (≈ 3.58 µM) | 100% | 8.9 µg/mL (≈ 16 µM) |
